Consider four compounds from ChEMBL document CHEMBL4321820, “Identification and Optimization of Mechanism-Based Fluoroallylamine Inhibitors of Lysyl Oxidase-like 2/3” (J Med Chem, 2019).

Structures are written as SMILES. The source made the active and inactive calls. No cut-off for these calls is given here.

The test system of data set [1] is Mus musculus. Put plainly: Effect on plasma AST level in CCl4-induced BALB/c mouse model of liver fibrosis at 50 mg/kg, po administered for 6 weeks. Format: ADME, organism-based. The following applies: in vivo, 1008 h. Put shortly: (§1)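 CCl4 liver fibrosis in female BALB/c mice: CCl4 i.p. (1 mL/kg 25% in olive oil) twice weekly for 6 weeks, sacrifice 48 h after final injection. Oral once-daily dosing weeks 1-6 or weeks 4-6; imatinib 50 mg/kg daily weeks 1-6. ALT and AST measured in plasma.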

Data set [2] relates to Mus musculus. The data set is described as follows: Effect on plasma ALT level in CCl4-induced BALB/c mouse model of liver fibrosis at 50 mg/kg, po administered for 6 weeks. The data set is classed as ADME, organism-based. The following applies: in vivo, 1008 h. Summed up:
as §1

The test system of data set [3] is Mus musculus. The data set is described as follows: Antifibrotic activity in CCl4-induced BALB/c mouse model of liver fibrosis assessed as reduction in liver fibrosis area at 50 mg/kg, po administered for 6 weeks by alpha-SMA staining based microscopy. Format: functional, organism-based. Summed up:
(§2)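 Female BALB/c mice given CCl4 i.p. (1 mL/kg of 25% CCl4 in olive oil) twice weekly for 6 weeks; sacrificed 48 h after last dose. Test articles oral, once daily: prophylactic weeks 1-6 or therapeutic weeks 4-6; imatinib control 50 mg/kg daily weeks 1-6. One formalin-fixed liver lobe stained for Picro Sirius Red and α-SMA; fibrotic area as % of total liver area; mean ± SEM, one-way ANOVA with Dunnett's test.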

Data set [4] has as its system Mus musculus. The data set is described as follows: Antifibrotic activity in bleomycin-induced C57BL/6 mouse model of lung fibrosis assessed as reduction in Ashcroft score at 50 mg/kg, ip administered on day 7 to 27 and measured on day 28 by H and E staining based microscopy. Format: functional. Particulars: C57BL/6, ip. Put shortly:
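Female C57BL/6 mice, 6-8 weeks old, under isoflurane received intranasal bleomycin sulphate 0.05 U/mouse in PBS; controls got PBS. Once-daily i.p. treatment days 7-27, n=12/group; imatinib 50 mg/kg i.p. as comparator. Sacrifice at day 28; lung fibrosis scored by Ashcroft score.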

Data set [5] relates to Mus musculus. The data set is described as follows: Antifibrotic activity in CCl4-induced BALB/c mouse model of liver fibrosis assessed as liver fibrosis area at 50 mg/kg, po administered for 6 weeks by picro-sirius red staining based microscopy. Format: functional, organism-based. Summed up: as §2
Data set [6] can be described thus: Time during which plasma concentration exceed invitro IC50 for recombinant human LOXL2 in BALB/c mouse administered with (Z)-Ethyl1-(4-Amino-2-fluorobut-2-en-1-yl)-3-(3-(N,N-dimethylsulfamoyl)phenyl)-2-methyl-1H-indole-5-carboxylate Hydrochloride at 20 mg/kg, po administered via gavage by HPLC-MS/MS analysis. The data set is classed as ADME, organism-based. The following applies: in vivo.

A further data set has as its target T1, Protein-lysine 6-oxidase (Bos taurus, UniProt P33072).
T1 sequence (P33072 whole entry): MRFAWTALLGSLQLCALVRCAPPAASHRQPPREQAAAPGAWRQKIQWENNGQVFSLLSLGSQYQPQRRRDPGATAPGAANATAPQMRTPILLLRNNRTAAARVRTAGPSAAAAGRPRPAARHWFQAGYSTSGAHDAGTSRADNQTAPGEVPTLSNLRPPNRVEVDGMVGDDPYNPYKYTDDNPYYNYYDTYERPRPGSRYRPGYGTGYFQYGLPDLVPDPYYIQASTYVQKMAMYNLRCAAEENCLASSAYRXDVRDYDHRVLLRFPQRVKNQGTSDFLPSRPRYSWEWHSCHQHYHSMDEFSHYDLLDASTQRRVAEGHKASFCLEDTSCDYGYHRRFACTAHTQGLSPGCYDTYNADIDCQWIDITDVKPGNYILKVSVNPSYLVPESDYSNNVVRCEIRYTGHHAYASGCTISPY
The data set is described as follows: Inhibition of LOX in bovine aorta using putrescine as substrate preincubated with enzyme for 30 mins followed by substrate addition and measured every 2.5 mins for 30 mins by Amplex-Red oxidation assay. The data set is classed as tissue-based. Particulars: read-out: pIC50 (converted). Put shortly:
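LOX extracted from calf aorta after PBS washing with 4 M urea/50 mM borate pH 8.2, concentrated on 10 kDa filters into 1.2 M urea/borate with protease inhibitors. Preincubated 30 min at 37 °C with compound, then Amplex Red/HRP with 10 mM putrescine; fluorescence read every 2.5 min for 30 min.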

Data set [7] deals with Mus musculus. Put plainly: Antifibrotic activity in CCl4-induced BALB/c mouse model of liver fibrosis assessed as reduction in liver fibrosis area at 2 mg/ml, po administered every 2 day for 6 weeks by alpha-SMA staining based microscopy. The data set is classed as functional, organism-based. Summed up:
(§3)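 Female BALB/c mice given CCl4 i.p. (1 mL/kg of 25% CCl4 in olive oil) twice weekly for 6 weeks, killed 48 h after the last dose. The 2 mg/mL treatment was given in drinking water ad libitum, changed every second day, for 6 weeks (n=15). One liver lobe was formalin-fixed and stained for Picro Sirius Red or α-SMA. Slides were scanned at 20X. Fibrotic area is given as % of total liver area, mean ± SEM. One-way ANOVA with Dunnett's test vs CCl4 + vehicle.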

Data set [8] deals with Mus musculus. Put plainly: Increase in plasma ALT level in CCl4-induced BALB/c mouse model of liver fibrosis at 2 mg/ml, po administered every 2 day for 6 weeks. The data set is classed as ADME, organism-based. Particulars: in vivo. Summed up: (§4)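 Female BALB/c mice given CCl4 i.p. (1 mL/kg of 25% CCl4 in olive oil) twice weekly for 6 weeks, killed 48 h after the last dose. The 2 mg/mL treatment was given in drinking water ad libitum, changed every second day, for 6 weeks (n=15). ALT and AST were measured in plasma.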

Data set [9] relates to Mus musculus. The data set is described as follows: Antifibrotic activity in CCl4-induced BALB/c mouse model of liver fibrosis assessed as liver fibrosis area at 2 mg/ml, po administered every 2 day for 6 weeks by picro-sirius red staining based microscopy. Format: functional, organism-based. Put shortly: as §3
Data set [10] relates to Mus musculus. Put plainly: Increase in plasma AST level in CCl4-induced BALB/c mouse model of liver fibrosis at 2 mg/ml, po administered every 2 day for 6 weeks. Format: ADME, organism-based. The following applies: in vivo. Put shortly: as §4
Data set [11] deals with SSAO/plasma amine oxidase. The data set is described as follows: Metabolic stability of the compound in dog plasma assessed as SSAO/plasma amine oxidase-mediated compound oxidation by measuring parent compound remaining after 1 hr. The data set is classed as ADME, Canis lupus familiaris. The following applies: read-out: Stability. Put shortly:
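Compound incubated in dog plasma; percentage of parent compound remaining measured after 1 hour.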

Data set [12] can be described thus: Metabolic stability of the compound in dog plasma assessed as SSAO/plasma amine oxidase-mediated compound oxidation preincubated with SSAO/primary amine oxidase inhibitor, semicarbazide followed by incubation with compound and measured after 1 hr. The data set is classed as ADME, Canis lupus familiaris.
The target in data set [13] is T2, Amine oxidase [flavin-containing] B (Homo sapiens, UniProt P27338).
T2 sequence (P27338 whole entry): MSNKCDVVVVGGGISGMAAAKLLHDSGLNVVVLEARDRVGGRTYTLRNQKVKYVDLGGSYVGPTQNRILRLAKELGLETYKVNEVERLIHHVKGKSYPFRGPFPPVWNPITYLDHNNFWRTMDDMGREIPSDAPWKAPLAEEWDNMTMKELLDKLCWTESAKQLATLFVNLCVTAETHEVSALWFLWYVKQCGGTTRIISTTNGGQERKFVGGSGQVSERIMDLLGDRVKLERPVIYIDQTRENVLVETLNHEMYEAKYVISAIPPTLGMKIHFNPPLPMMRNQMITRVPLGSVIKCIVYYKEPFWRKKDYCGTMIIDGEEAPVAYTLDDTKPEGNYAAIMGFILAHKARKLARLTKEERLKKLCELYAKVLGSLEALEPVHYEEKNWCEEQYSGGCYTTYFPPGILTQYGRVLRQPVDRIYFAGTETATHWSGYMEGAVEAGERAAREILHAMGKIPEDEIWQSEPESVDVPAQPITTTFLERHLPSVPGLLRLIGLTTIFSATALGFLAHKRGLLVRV
Put plainly: Inhibition of recombinant human MAOB expressed in baculovirus infected in BTI cells using benzylamine as substrate preincubated with enzyme for 30 mins followed by substrate addition and measured every 2.5 mins for 30 mins by Amplex-Red oxidation assay. Particulars: human, 0.5 h.

Data set [14] addresses T3, Amine oxidase [copper-containing] 3 (Homo sapiens, UniProt Q16853).
T3 sequence (Q16853 whole entry): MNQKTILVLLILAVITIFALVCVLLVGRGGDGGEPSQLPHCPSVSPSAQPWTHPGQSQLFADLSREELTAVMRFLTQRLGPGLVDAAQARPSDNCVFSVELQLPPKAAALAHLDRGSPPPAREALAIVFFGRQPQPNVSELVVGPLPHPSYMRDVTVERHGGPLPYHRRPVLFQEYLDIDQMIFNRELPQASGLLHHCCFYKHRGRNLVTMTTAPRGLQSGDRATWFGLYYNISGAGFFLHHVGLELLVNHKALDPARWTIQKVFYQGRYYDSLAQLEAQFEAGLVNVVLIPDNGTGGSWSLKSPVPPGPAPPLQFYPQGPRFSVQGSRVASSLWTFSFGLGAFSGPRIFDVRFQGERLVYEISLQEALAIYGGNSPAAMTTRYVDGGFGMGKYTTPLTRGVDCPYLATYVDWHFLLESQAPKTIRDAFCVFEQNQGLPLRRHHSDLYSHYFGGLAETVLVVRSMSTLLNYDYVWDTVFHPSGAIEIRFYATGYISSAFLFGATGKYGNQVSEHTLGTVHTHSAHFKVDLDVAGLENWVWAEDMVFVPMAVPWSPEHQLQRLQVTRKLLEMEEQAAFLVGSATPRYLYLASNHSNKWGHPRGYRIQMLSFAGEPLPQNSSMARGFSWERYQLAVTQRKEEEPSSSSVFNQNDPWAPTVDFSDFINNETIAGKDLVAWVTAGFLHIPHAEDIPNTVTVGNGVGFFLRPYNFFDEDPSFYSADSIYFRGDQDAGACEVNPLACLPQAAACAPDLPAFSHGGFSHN
The data set is described as follows: Inhibition of recombinant human SSAO using benzylamine as substrate preincubated with enzyme for 30 mins followed by substrate addition and measured every 2.5 mins for 30 mins by Amplex-Red oxidation assay. Particulars: read-out: pIC50 (converted).

Another data set deals with T4, Lysyl oxidase homolog 2 (Homo sapiens, UniProt Q9Y4K0).
T4 sequence (Q9Y4K0 whole entry): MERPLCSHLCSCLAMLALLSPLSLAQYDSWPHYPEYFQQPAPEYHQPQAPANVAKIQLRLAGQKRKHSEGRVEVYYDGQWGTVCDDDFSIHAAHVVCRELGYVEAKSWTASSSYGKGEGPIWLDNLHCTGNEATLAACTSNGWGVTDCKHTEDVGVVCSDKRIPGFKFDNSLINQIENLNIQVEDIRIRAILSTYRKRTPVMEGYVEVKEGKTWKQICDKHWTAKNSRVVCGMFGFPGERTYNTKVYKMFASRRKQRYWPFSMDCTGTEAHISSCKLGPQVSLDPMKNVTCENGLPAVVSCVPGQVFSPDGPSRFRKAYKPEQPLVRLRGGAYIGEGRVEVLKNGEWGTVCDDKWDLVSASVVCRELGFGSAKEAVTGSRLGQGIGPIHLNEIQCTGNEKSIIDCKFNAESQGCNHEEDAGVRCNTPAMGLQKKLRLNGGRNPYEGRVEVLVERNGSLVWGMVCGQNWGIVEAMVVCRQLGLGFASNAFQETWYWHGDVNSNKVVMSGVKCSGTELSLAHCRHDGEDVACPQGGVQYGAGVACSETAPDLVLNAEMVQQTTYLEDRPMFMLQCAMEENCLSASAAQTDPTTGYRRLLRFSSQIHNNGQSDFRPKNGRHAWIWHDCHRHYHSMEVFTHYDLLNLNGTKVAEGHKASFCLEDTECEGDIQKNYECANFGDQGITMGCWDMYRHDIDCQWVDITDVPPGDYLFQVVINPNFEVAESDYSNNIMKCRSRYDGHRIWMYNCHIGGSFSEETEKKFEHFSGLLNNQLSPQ
The data set is described as follows: Inhibition of recombinant human C-terminal His-tagged […] (1-774 residues) expressed in mouse myeloma cells using putrescine as substrate preincubated with enzyme for 30 mins followed by substrate addition and measured every 2.5 mins for 30 mins by Amplex-Red oxidation assay. The following applies: read-out: pIC50 (converted). Summed up:
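LOXL2 enzyme preincubated with compound for 30 min at 37 °C, then Amplex Red (120 µM) / HRP (1.5 U/mL) mix containing 5 mM putrescine added. Buffer: 1.2 M urea, 50 mM sodium borate, pH 8.2. H2O2 fluorescence (ex 565/em 590) read every 2.5 min for 30 min at 37 °C; BAPN 100 µM as positive control; n≥2.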

Take `Cc1ccc(NC(=O)c2ccc(CN3CCN(C)CC3)cc2)cc1Nc1nccc(-c2cccnc2)n1` [IMATINIB]: the Activity entry in the data set with Mus musculus [1] and in the data set with Mus musculus [2] was “Non-Toxic” throughout. For the same compound, the inhibition entry with Mus musculus [3] is “Active”. Besides, the inhibition in vivo at 50 mg/kg in the data set with Mus musculus [4] is 50 to 70%. Moreover, the inhibition entry in the data set with Mus musculus [5] was “inactive”.

In the case of `Cc1c(-c2cccc(S(=O)(=O)N(C)C)c2)c2cc(C(=O)O)ccc2n1C/C(F)=C/CN`, the “T>IC50” value in data set [6] was > 6 h.

Take `N#CCCN`: the IC50 at Protein-lysine 6-oxidase is 2000 nM. The inhibition result with Mus musculus [7] was “Active”. For the same compound, the Activity result with Mus musculus [8] and in the data set on Mus musculus [10] was “Toxic” in each case. Also, the inhibition result in the data set on Mus musculus [9] is “inactive”.

On to `CN(C)S(=O)(=O)c1ccc(OCc2cn(C/C(F)=C/CN)nn2)c(Cl)c1.Cl`, for which the IC50 at Protein-lysine 6-oxidase was 794 nM; in [14] it was > 31600 nM; at Lysyl oxidase homolog 2, 20 nM. The remaining at 1 h in data set [11] is 0%. The Stability entry in data set [12] is “Stable”. Also, in data set [13], the pIC50 result is reported as “Not Active”.

Usually inhibition in vivo stands for the percentage by which the read-out fell short of the control.
